From ChEMBL document CHEMBL5252537, “Usnic Acid Benzylidene Analogues as Potent Mechanistic Target of Rapamycin Inhibitors for the Control of Breast Malignancies” (J Nat Prod, 2017)

Assays:
MCF7 = assay: Antiproliferative activity against human MCF7 cells incubated for 72 hrs by MTT assay; assay type: functional, cell-based; conditions: MCF7, 72 h
How it was run: (§1)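 Cells seeded at 5 × 10^3/well and allowed to attach overnight, then washed with PBS. Compound diluted from 10 mM DMSO stock into medium (100 ng/mL HGF added for c-Met-expressing cells), in triplicate, 72 h at 37 °C. MTT added for 4 h, formazan dissolved in DMSO, absorbance read at 570 nm. Cell numbers taken from a standard curve; IC50 calculated.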

MDA-MB-231 = assay: Antiproliferative activity against human MDA-MB-231 cells incubated for 72 hrs by MTT assay; assay type: functional, cell-based; conditions: MDA-MB-231, 72 h; how it was run: as §1

IC50 (MCF7) [nM]	IC50 (MDA-MB-231) [nM]	Compound
2100	2630	CC(=O)C1=C(O)C=C2Oc3c(C(=O)/C=C/c4ccc(Cl)cc4)c(O)c(C)c(O)c3[C@]2(C)C1=O
930	1150	COc1cc(F)c(/C=C/C(=O)c2c(O)c(C)c(O)c3c2OC2=CC(O)=C(C(C)=O)C(=O)[C@]23C)cc1OC
840	1030	CC(=O)C1=C(O)C=C2Oc3c(C(=O)/C=C/c4ccc(C(C)(C)C)cc4)c(O)c(C)c(O)c3[C@]2(C)C1=O
1220	1630	COc1cc(/C=C/C(=O)c2c(O)c(C)c(O)c3c2OC2=CC(O)=C(C(C)=O)C(=O)[C@]23C)cc(OC)c1OC
910	720	CC(=O)C1=C(O)C=C2Oc3c(C(=O)/C=C/c4cc(C(F)(F)F)cc(C(F)(F)F)c4)c(O)c(C)c(O)c3[C@]2(C)C1=O
3640	4010	CC(=O)C1=C(O)C=C2Oc3c4c(c(C)c(O)c3[C@]2(C)C1=O)OC(c1ccc(Cl)cc1Cl)CC4=O (some centres not stated)
4920	4310	CC(=O)C1=C(O)C=C2Oc3c4c(c(C)c(O)c3[C@]2(C)C1=O)OC(c1c(Cl)cccc1Cl)CC4=O (some centres not stated)
730	710	CC(=O)C1=C(O)C=C2Oc3c(C(=O)/C=C/c4ccc(C(F)(F)F)cc4)c(O)c(C)c(O)c3[C@]2(C)C1=O
530	620	CCCCOc1ccc(/C=C/C(=O)c2c(O)c(C)c(O)c3c2OC2=CC(O)=C(C(C)=O)C(=O)[C@]23C)cc1
2910	2230	CCCCOc1ccc(C2CC(=O)c3c(c(C)c(O)c4c3OC3=CC(O)=C(C(C)=O)C(=O)[C@]34C)O2)cc1 (some centres not stated)
750	910	CC(=O)C1=C(O)C=C2Oc3c(C(=O)/C=C/c4ccc(OCc5ccc(F)cc5)cc4)c(O)c(C)c(O)c3[C@]2(C)C1=O
710	840	CCOc1ccc(/C=C/C(=O)c2c(O)c(C)c(O)c3c2OC2=CC(O)=C(C(C)=O)C(=O)[C@]23C)cc1
520	680	CC(=O)C1=C(O)C=C2Oc3c(C(=O)/C=C/c4ccc(-c5ccc(F)cc5)cc4)c(O)c(C)c(O)c3[C@]2(C)C1=O
3630	4790	CC(=O)C1=C(O)C=C2Oc3c(C(=O)/C=C/c4cccc(F)c4)c(O)c(C)c(O)c3[C@]2(C)C1=O
2980	3310	CC(=O)C1=C(O)C=C2Oc3c(C(=O)/C=C/c4ccc(F)cc4)c(O)c(C)c(O)c3[C@]2(C)C1=O
1820	2090	CC(=O)C1=C(O)C=C2Oc3c(C(=O)/C=C/c4cc(F)cc(F)c4)c(O)c(C)c(O)c3[C@]2(C)C1=O
1530	5690	CC(=O)C1=C(O)C=C2Oc3c(C(=O)/C=C/c4c(Cl)cccc4Cl)c(O)c(C)c(O)c3[C@]2(C)C1=O
1960	2380	CC(=O)C1=C(O)C=C2Oc3c(C(=O)/C=C/c4c(F)cccc4F)c(O)c(C)c(O)c3[C@]2(C)C1=O
12800	14400	CC(=O)C1=C(O)C=C2Oc3c4c(c(C)c(O)c3[C@]2(C)C1=O)OC(c1ccc(C(=O)O)cc1)CC4=O (some centres not stated)
720	890	CSc1ccc(/C=C/C(=O)c2c(O)c(C)c(O)c3c2OC2=CC(O)=C(C(C)=O)C(=O)[C@]23C)cc1
1140	950	CC(=O)C1=C(O)C=C2Oc3c(C(=O)/C=C/c4ccc(OCc5ccccc5)cc4)c(O)c(C)c(O)c3[C@]2(C)C1=O
4770	3930	CC(=O)C1=C(O)C=C2Oc3c4c(c(C)c(O)c3[C@]2(C)C1=O)OC(c1ccc(C(F)(F)F)cc1)CC4=O (some centres not stated)
6220	6890	CC(=O)C1=C(O)C=C2Oc3c4c(c(C)c(O)c3[C@]2(C)C1=O)OC(c1ccc(F)cc1)CC4=O (some centres not stated)
1330	1650	CC(=O)C1=C(O)C=C2Oc3c(C(=O)/C=C/c4ccc(C)cc4)c(O)c(C)c(O)c3[C@]2(C)C1=O
2700	3920	CC(=O)C1=C(O)C=C2Oc3c(C(=O)/C=C/c4cccc(Cl)c4)c(O)c(C)c(O)c3[C@]2(C)C1=O
390	580	CC(=O)C1=C(O)C=C2Oc3c(C(=O)/C=C/c4ccc(OCCC(C)C)cc4)c(O)c(C)c(O)c3[C@]2(C)C1=O

IC50 (MCF7) [nM]	IC50 (MDA-MB-231) [nM]	Compound
6320	6410	CC(=O)C1=C(O)C=C2Oc3c4c(c(C)c(O)c3[C@]2(C)C1=O)OC(c1cccc(Cl)c1)CC4=O (some centres not stated)
5810	4440	CC(=O)C1=C(O)C=C2Oc3c(C(=O)CC(O)c4cc(Cl)cc(Cl)c4)c(O)c(C)c(O)c3[C@]2(C)C1=O (some centres not stated)
7260	8040	CC(=O)C1=C(O)C=C2Oc3c4c(c(C)c(O)c3[C@]2(C)C1=O)OC(c1ccccc1)CC4=O (some centres not stated)
5920	6130	CCOc1ccccc1C1CC(=O)c2c(c(C)c(O)c3c2OC2=CC(O)=C(C(C)=O)C(=O)[C@]23C)O1 (some centres not stated)
3430	3650	CC(=O)C1=C(O)C=C2Oc3c4c(c(C)c(O)c3[C@]2(C)C1=O)OC(c1ccc(C(C)(C)C)cc1)CC4=O (some centres not stated)
4210	5990	CC(=O)C1=C(O)C=C2Oc3c4c(c(C)c(O)c3[C@]2(C)C1=O)OC(c1ccc(C)cc1)CC4=O (some centres not stated)
3740	3540	CC(=O)C1=C(O)C=C2Oc3c(C(=O)/C=C/c4ccccc4F)c(O)c(C)c(O)c3[C@]2(C)C1=O
970	960	COc1ccc(/C=C/C(=O)c2c(O)c(C)c(O)c3c2OC2=CC(O)=C(C(C)=O)C(=O)[C@]23C)cc1
3360	3680	CCOc1ccc(C2CC(=O)c3c(c(C)c(O)c4c3OC3=CC(O)=C(C(C)=O)C(=O)[C@]34C)O2)cc1 (some centres not stated)
6530	5710	CC(=O)C1=C(O)C=C2Oc3c4c(c(C)c(O)c3[C@]2(C)C1=O)OC(c1ccc(OCc2ccccc2)cc1)CC4=O (some centres not stated)
3730	2940	COc1cccc(C2CC(=O)c3c(c(C)c(O)c4c3OC3=CC(O)=C(C(C)=O)C(=O)[C@]34C)O2)c1 (some centres not stated)
1130	1530	CC(=O)C1=C(O)C=C2Oc3c(C(=O)/C=C/c4ccc(Br)cc4)c(O)c(C)c(O)c3[C@]2(C)C1=O
870	930	CC(=O)C1=C(O)C=C2Oc3c(C(=O)/C=C/c4ccc(OCc5c(F)cccc5Cl)cc4)c(O)c(C)c(O)c3[C@]2(C)C1=O
1510	1790	CC(=O)C1=C(O)C=C2Oc3c4c(c(C)c(O)c3[C@]2(C)C1=O)OC(c1ccc(OC(F)(F)F)cc1)CC4=O (some centres not stated)
2180	2030	CCOc1ccccc1/C=C/C(=O)c1c(O)c(C)c(O)c2c1OC1=CC(O)=C(C(C)=O)C(=O)[C@]12C
3090	4420	CC(=O)C1=C(O)C=C2Oc3c4c(c(C)c(O)c3[C@]2(C)C1=O)OC(c1ccc(OCc2c(F)cccc2Cl)cc1)CC4=O (some centres not stated)
9380	10600	CC(=O)C1=C(O)C=C2Oc3c(C(=O)/C=C/c4ccc(C(=O)O)cc4)c(O)c(C)c(O)c3[C@]2(C)C1=O
1230	1160	CC(=O)C1=C(O)C=C2Oc3c(C(=O)/C=C/c4cccc(C(F)(F)F)c4)c(O)c(C)c(O)c3[C@]2(C)C1=O
930	1360	CC(=O)C1=C(O)C=C2Oc3c(C(=O)/C=C/c4ccc(Cl)cc4Cl)c(O)c(C)c(O)c3[C@]2(C)C1=O
4500	5100	CC(=O)C1=C(O)C=C2Oc3c(C(=O)/C=C/c4ccccc4)c(O)c(C)c(O)c3[C@]2(C)C1=O
540	730	CCSc1ccc(/C=C/C(=O)c2c(O)c(C)c(O)c3c2OC2=CC(O)=C(C(C)=O)C(=O)[C@]23C)cc1
4320	5580	CC(=O)C1=C(O)C=C2Oc3c4c(c(C)c(O)c3[C@]2(C)C1=O)OC(c1ccc(OCc2ccc(F)cc2)cc1)CC4=O (some centres not stated)
5240	1560	CC(=O)C1=C(O)C=C2Oc3c(C(=O)CC(O)c4cc(C(F)(F)F)cc(C(F)(F)F)c4)c(O)c(C)c(O)c3[C@]2(C)C1=O (some centres not stated)
740	720	CC(=O)C1=C(O)C=C2Oc3c(C(=O)/C=C/c4ccc(-c5ccccc5)cc4)c(O)c(C)c(O)c3[C@]2(C)C1=O
2440	2950	CC(=O)C1=C(O)C=C2Oc3c(C(=O)/C=C/c4cc(Cl)cc(Cl)c4)c(O)c(C)c(O)c3[C@]2(C)C1=O
